The text below walks through data of ChEMBL document CHEMBL1221305, “Synthesis and evaluation of oryzalin analogs against Toxoplasma gondii” (Bioorg Med Chem Lett, 2010).

Activity calls are given as the source filed them. The calls are words filed in the database; no cut-off is given here.

Series [1] relates to Toxoplasma gondii. Nature of the series: Antimicrobial activity against Toxoplasma gondii RH infected in HFF assessed as inhibition of parasite growth at 10 to 25 uM after 28 hrs by immunofluorescence assay. Type of series: functional, organism-based. An outline of the steps:
(§1)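 Human fibroblast (HFF) cultures infected with intracellular T. gondii were exposed to compound in DMSO, with DMSO-only controls. They were fixed 28 h after infection for immunofluorescence. Parasite subpellicular microtubules were stained green, with host microtubules or parasite surface antigen P30/SAG1 in red and DNA in blue. Matched phase-contrast images were taken, and parasites per vacuole were scored.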

Series [2] deals with Toxoplasma gondii RH. Nature of the series: Inhibition of tubulin in Toxoplasma gondii RH infected in HFF assessed as microtubules disruption at 10 to 25 uM after 28 hrs by immunofluorescence assay. The essentials:
as §1

Series [3] deals with Toxoplasma gondii. Nature of the series: Antimicrobial activity against Toxoplasma gondii RH infected in HFF assessed as inhibition of parasite replication at 10 to 25 uM after 28 hrs by immunofluorescence assay. Type of series: functional, organism-based. An outline of the steps: as §1
Series [4] has as its system Toxoplasma gondii. Put plainly: Antimicrobial activity against Toxoplasma gondii infected in HFF after 8 days by plaque assay. Type of series: functional, organism-based. The settings on record: 192 h.
For series [5], the system named is HFF. Put plainly: Cytotoxicity against HFF assessed as cell vacuolation at 30 uM after 17 hrs by MTS assay. The series is classed as cell-based. The settings on record: human.
The subject of series [6] is HFF. Nature of the series: Cytotoxicity against HFF assessed as assessed as reduction of cell viability at 30 uM after 17 hrs by MTS assay. Type of series: cell-based. The conditions noted are these: human. For orientation: Tetrazolium assays rely on reduction of a dye to a coloured formazan, in cell work by metabolically active cells.
For series [7], the system named is Toxoplasma gondii. Put plainly: Antimicrobial activity against Toxoplasma gondii RH infected in HFF assessed as inhibition of parasite replication at 0.5 uM after 28 hrs by immunofluorescence assay. The series is classed as functional, organism-based.
Series [8] concerns Toxoplasma gondii RH. Put plainly: Inhibition of tubulin in Toxoplasma gondii RH infected in HFF assessed as microtubules disruption at 0.5 uM after 28 hrs by immunofluorescence assay. An outline of the steps: (§2)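 Human foreskin fibroblast (HFF) cultures infected with intracellular Toxoplasma were treated for 28 h with 0.5 µM compound in DMSO, with DMSO vehicle as control. Read-out was immunofluorescence: host cell microtubules in red, parasite subpellicular microtubules/tubulin in green, and host and parasite DNA in blue. Microtubules were scored as filamentous linear arrays or as diffuse staining, with matched phase-contrast images.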

The target in a further series is Tubulin (Homo sapiens) (UniProt P68371+Q9H4B7+P0DPH7+P68366+Q13509+Q71U36+P04350+Q3ZCM7+P07437+P68363+Q9BQE3+Q6PEY2+Q13885+Q9BVA1+Q9BUF5). Put plainly: Inhibition of tubulin in HFF assessed as microtubules disruption at 0.5 uM after 28 hrs by immunofluorescence assay. An outline of the steps: as §2
For series [9], the system named is HFF. Nature of the series: Cytotoxicity against HFF assessed as reduction of cell viability at 0.5 uM after 17 hrs by MTS assay. The series is classed as cell-based. The conditions noted are these: human. The essentials:
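Host HFF cells were treated for 17 h with compound at 0.5 µM or 30 µM. Viable cells were quantified by tetrazolium dye (MTS, CellTiter reagent) assay.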

Regarding `NS(=O)(=O)c1cc([N+](=O)[O-])c(N(CC2CCCCC2)CC2CCCCC2)c([N+](=O)[O-])c1`, the inhibition result in the series on Toxoplasma gondii [1] and with Toxoplasma gondii [3] was “Active” in each case. Moreover, the inhibition result in the series with Toxoplasma gondii RH [2] was “inactive”. By IC50 is commonly meant the concentration that gives 50% inhibition. High values mean a need for much substance, low ones inhibition by little substance. With `CC(C)CN(CC(C)C)c1c([N+](=O)[O-])cc(S(N)(=O)=O)cc1[N+](=O)[O-]`, the IC50 in the series on Toxoplasma gondii [4] was found to be 0.35 µM. That is a sub-micromolar value. On the same count and under the same terms, for `NS(=O)(=O)c1cc([N+](=O)[O-])c(N(CCCl)Cc2ccccc2)c([N+](=O)[O-])c1` the value was 0.85 µM; for `NS(=O)(=O)c1cc([N+](=O)[O-])c(N(CCCCl)Cc2ccccc2)c([N+](=O)[O-])c1`, 2.6 µM.

For the molecule `Cc1ccc(CN(Cc2ccc(C)cc2)c2c([N+](=O)[O-])cc(S(N)(=O)=O)cc2[N+](=O)[O-])cc1`, the Activity result in the series on HFF [5] is recorded as “Toxic”. Also, the inhibition result in the series on Toxoplasma gondii [1] and in the series with Toxoplasma gondii [3] was “Active” throughout. The inhibition result in the series on Toxoplasma gondii RH [2] was “inactive”. Take `CCCN(CCC)c1c([N+](=O)[O-])cc(S(=O)(=O)Nc2ccccc2)cc1[N+](=O)[O-]`: in the series with Toxoplasma gondii [4], inhibition was half-maximal at 6.7 µM (IC50). For the molecule `CCCN(CCC)c1c([N+](=O)[O-])cc(S(=O)(=O)Nc2ccc(O)cc2)cc1[N+](=O)[O-]`, the IC50 with Toxoplasma gondii [4] came out at 2.6 µM. The molecule `CCCN(CCC)c1c([N+](=O)[O-])cc(C(F)(F)F)cc1[N+](=O)[O-]` [TRIFLURALIN] yielded an IC50 in the series on Toxoplasma gondii [4] of 0.65 µM. For the molecule `NS(=O)(=O)c1cc([N+](=O)[O-])c(N(Cc2ccccc2)Cc2ccccc2)c([N+](=O)[O-])c1`, the inhibition result with Toxoplasma gondii [1] and in the series on Toxoplasma gondii [3] was “Active” throughout. Besides, in the series with Toxoplasma gondii RH [2], the inhibition entry was “inactive”.

Molecule `CCCCN(CCCC)c1c([N+](=O)[O-])cc(S(N)(=O)=O)cc1[N+](=O)[O-]` displayed an IC50 in the series with Toxoplasma gondii [4] of 1.1 µM. For `NS(=O)(=O)c1cc([N+](=O)[O-])c(N(CCc2ccccc2)CCc2ccccc2)c([N+](=O)[O-])c1`, the Activity result in the series on HFF [6] and in the series with HFF [5] was “Toxic” each time. Further, the inhibition entry in the series on Toxoplasma gondii [1] and in the series on Toxoplasma gondii [3] was “Active” throughout. Further, the inhibition result in the series on Toxoplasma gondii RH [2] is “inactive”. On to `CCCN(CCC)c1c([N+](=O)[O-])cc([N+](=O)[O-])cc1C(F)(F)F`, for which the half-inhibitory concentration (IC50) in the series on Toxoplasma gondii [4] amounted to 7.8 µM. In other words, the single-digit micromolar range. On the same count and under the same terms, for `CCCN(CCC)c1c([N+](=O)[O-])cc(S(=O)(=O)NCCO)cc1[N+](=O)[O-]` the value was 26 µM. For the molecule `CCN(CC)c1c([N+](=O)[O-])cc(C(F)(F)F)c(N)c1[N+](=O)[O-]` [DINITRAMINE], the IC50 with Toxoplasma gondii [4] is 0.07 µM. In the case of `CCCN(CCC)c1c([N+](=O)[O-])cc(S(N)(=O)=O)cc1[N+](=O)[O-]` [ORYZALIN], in the series on Toxoplasma gondii [4], the IC50 came to 0.25 µM.

`NS(=O)(=O)c1cc([N+](=O)[O-])c(N(Cc2ccccc2)CC2CC2)c([N+](=O)[O-])c1` showed an IC50 in the series on Toxoplasma gondii [4] of 2.1 µM. Against the preceding molecule, the IC50 is about 8.4-fold higher.

On to `CCCN(CCC)c1c([N+](=O)[O-])cc(C(F)(F)F)c(N)c1[N+](=O)[O-]`, for which the inhibition result in the series with Toxoplasma gondii [7] and with Toxoplasma gondii RH [8] was “Active” in each case. The Activity result at Tubulin (Homo sapiens) and in the series on HFF [9] was “Non-toxic” throughout. The same molecule came in with an IC50 in the series with Toxoplasma gondii [4] of 0.036 µM. `CCCCN(CCCC)c1c([N+](=O)[O-])cc(C(F)(F)F)c(N)c1[N+](=O)[O-]` gave an IC50 in the series with Toxoplasma gondii [4] of 0.51 µM. On to `CCCN(CCC)c1c(C#N)cc(S(N)(=O)=O)cc1C#N`, for which, in the series with Toxoplasma gondii [4], the IC50 was 4.8 µM. As for `CCCN(CCC)c1c([N+](=O)[O-])cc(S(=O)(=O)N(C)C)cc1[N+](=O)[O-]`, in the series with Toxoplasma gondii [4], the half-maximal inhibitory concentration (IC50) is 3.4 µM.
